Where a name gives a salt, the structure may show the parent alone. Calls of active or inactive are those of the source. The calls are words filed in the database; no cut-off is given here.
What was measured:
[1] = Antiplatelet aggregation activity in rabbit platelets assessed as inhibition of arachidonic acid-induced platelet aggregation incubated for 5 mins prior to arachidonic acid-challenge measured within 5 mins by Born's turbidimetric analysis; assay type: functional, cell-based; conditions: Oryctolagus cuniculus
Summary of the method: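 Rabbit citrated PRP was adjusted to 400−450 × 10⁹ platelets/L and preincubated for 5 min at 37 °C with vehicle DMSO or compound at 0.1−1.6 mM (at least five concentrations). Aggregation was induced with arachidonic acid (0.33 mM, per the methods text). Maximum aggregation rate was recorded over 5 min by Born's turbidimetry, and IC₅₀ was derived from inhibition versus vehicle (mean ± SD).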

[2] = Antiplatelet aggregation activity in rabbit platelets assessed as inhibition of ADP-induced platelet aggregation incubated for 5 mins prior to ADP-challenge measured within 5 mins by Born's turbidimetric analysis; assay type: functional, cell-based; conditions: Oryctolagus cuniculus
[3] = Antiplatelet aggregation activity in rabbit platelets assessed as inhibition of ADP-induced platelet aggregation at 1 mM incubated for 5 mins prior to ADP-challenge measured within 5 mins by Born's turbidimetric analysis relative to control; assay type: functional; conditions: Oryctolagus cuniculus
Summary of the method: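 Rabbit carotid blood was citrated (3.8%, 9:1). PRP was adjusted with PPP to 400−450 × 10⁹ platelets/L. PRP was preincubated with compound or DMSO for 5 min at 37 °C, then aggregation was induced with ADP at 10 μM. Maximum aggregation rate was recorded over 5 min using Born's turbidimetry. Inhibition % was calculated versus vehicle; n = 6, mean ± SD.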

Mus musculus = assay: Antithrombotic activity in Swiss ICR mouse assessed as inhibition of collagen/adrenaline-induced acute systemic vascular thromboembolism at 160 mg/kg, po administered for 7 days prior to collagen/adrenaline-challenge measured up to 15 mins relative to control; assay type: functional, organism-based; parameters: dose 160 mg/kg
Summary of the method: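 Male Swiss ICR mice (30−35 g), n = 15 per group, dosed by gavage daily for 7 days in DMSO vehicle. Two hours after the last dose, mice received collagen (0.21 mg/kg) plus adrenaline (44.5 μg/kg) iv. Survival was monitored for 15 min and reported as % surviving.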

| IC50 [1] [µM] | IC50 [2] [µM] | SMILES | inhibition at 1000 µM [3] [%] | Activity (Mus musculus) |
| --- | --- | --- | --- | --- |
| 360 | 490 | CCCC[C@H](OC(=O)CN1CCN(CCO)CC1)c1ccccc1C(=O)O[C@H]1CO[C@H]2[C@@H]1OC[C@H]2OC(=O)c1ccccc1[C@H](CCCC)OC(=O)CN1CCN(CCO)CC1 | – | – |
| 270 | 360 | CCCC[C@@H](OC(=O)CN1CCN(C)CC1)c1ccccc1C(=O)O[C@H]1CO[C@H]2[C@@H]1OC[C@H]2OC(=O)c1ccccc1[C@@H](CCCC)OC(=O)CN1CCN(C)CC1 | – | – |
| 1680 | 1350 | O[C@@H]1CO[C@H]2[C@@H]1OC[C@@H]2O [ISOSORBIDE] | 6.94 | – |
| – | – | CCCC[C@H](OC(=O)CN1CCN(C)CC1)c1ccccc1C(=O)O[C@H]1CO[C@H]2[C@@H]1OC[C@H]2O | 6.94 | – |
| 140 | – | CC(=O)Oc1ccccc1C(=O)O [ASPIRIN] | – | Active |
| 800 | 940 | CCCC[C@@H](OC(=O)CN1CCOCC1)c1ccccc1C(=O)O[C@H]1CO[C@H]2[C@@H]1OC[C@H]2OC(=O)c1ccccc1[C@@H](CCCC)OC(=O)CN1CCOCC1 | – | – |
| 630 | 750 | CCCC[C@@H](OC(=O)CN1CCN(CCO)CC1)c1ccccc1C(=O)O[C@H]1CO[C@H]2[C@@H]1OC[C@H]2OC(=O)c1ccccc1[C@@H](CCCC)OC(=O)CN1CCN(CCO)CC1 | – | – |
| 640 | 800 | CCCC[C@H](OC(=O)CN1CCCC1)c1ccccc1C(=O)O[C@H]1CO[C@H]2[C@@H]1OC[C@H]2OC(=O)c1ccccc1[C@H](CCCC)OC(=O)CN1CCCC1 | – | – |
| – | – | CCCC[C@H](OC(=O)CN1CCN(C)CC1)c1ccccc1C(=O)O[C@@H]1CO[C@H]2[C@@H]1OC[C@@H]2O[N+](=O)[O-] | 6.94 | – |
| – | – | CCCC[C@H](OC(=O)CN1CCN(C)CC1)c1ccccc1C(=O)O[C@H]1CO[C@H]2[C@@H]1OC[C@H]2O[N+](=O)[O-] | 6.94 | – |
| 910 | 1000 | CCCC[C@@H](OC(=O)CN1CCCC1)c1ccccc1C(=O)O[C@H]1CO[C@H]2[C@@H]1OC[C@H]2OC(=O)c1ccccc1[C@@H](CCCC)OC(=O)CN1CCCC1 | – | – |
| – | – | CCCC[C@H](OC(=O)CN1CCN(C)CC1)c1ccccc1C(=O)O[C@@H]1CO[C@H]2[C@@H]1OC[C@@H]2O | 6.94 | – |
| 210 | 330 | CCCC[C@H](OC(C)=O)c1ccccc1C(=O)O[C@H]1CO[C@H]2[C@@H]1OC[C@H]2OC(=O)c1ccccc1[C@H](CCCC)OC(C)=O | – | – |
| 570 | 710 | CCCC[C@@H](OC(C)=O)c1ccccc1C(=O)O[C@H]1CO[C@H]2[C@@H]1OC[C@H]2OC(=O)c1ccccc1[C@@H](CCCC)OC(C)=O | – | – |
| – | – | CCCC[C@H](OC(=O)CN1CCN(C)CC1)c1ccccc1C(=O)O | 6.94 | – |
| 320 | 450 | CCCC[C@H](OC(=O)CN1CCOCC1)c1ccccc1C(=O)O[C@H]1CO[C@H]2[C@@H]1OC[C@H]2OC(=O)c1ccccc1[C@H](CCCC)OC(=O)CN1CCOCC1 | – | – |

| SMILES | IC50 [1] [µM] | IC50 [2] [µM] | inhibition at 1000 µM [3] [%] | Activity (Mus musculus) |
| --- | --- | --- | --- | --- |
| Clc1ccccc1CN1CCc2sccc2C1 [TICLOPIDINE HYDROCHLORIDE] | – | 360 | – | – |

Source: ChEMBL document CHEMBL2321684, “Novel hybrids of optically active ring-opened 3-n-butylphthalide derivative and isosorbide as potential anti-ischemic stroke agents” (J Med Chem, 2013)
